Results as given in ChEMBL document CHEMBL1132183 (J Med Chem, 1999).

Assays:
[1] = target: T1, 5-hydroxytryptamine receptor 1A (Homo sapiens) (UniProt P08908); assay: Agonist efficacy on 5-hydroxytryptamine 1A receptor subtype; type: functional
T1 sequence (whole entry): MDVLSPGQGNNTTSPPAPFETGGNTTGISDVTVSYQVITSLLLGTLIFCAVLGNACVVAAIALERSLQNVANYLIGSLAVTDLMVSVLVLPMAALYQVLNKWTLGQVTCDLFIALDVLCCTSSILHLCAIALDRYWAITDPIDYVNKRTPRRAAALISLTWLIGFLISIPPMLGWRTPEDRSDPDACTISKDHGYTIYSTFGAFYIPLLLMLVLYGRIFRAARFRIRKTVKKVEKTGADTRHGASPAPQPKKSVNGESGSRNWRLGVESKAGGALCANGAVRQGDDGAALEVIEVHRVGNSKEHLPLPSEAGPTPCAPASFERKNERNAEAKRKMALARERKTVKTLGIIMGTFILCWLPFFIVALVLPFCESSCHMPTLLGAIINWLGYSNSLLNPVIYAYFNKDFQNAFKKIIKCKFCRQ
How it was run: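 [35S]GTPγS binding in membranes of HeLa cells stably expressing human 5-HT1A, in 20 mM HEPES, 3 mM MgSO4, 120 mM NaCl pH 7.4. Preincubation 20 min at 30 °C with 30 μM GDP and drug (0.1 nM–100 μM), then 150–250 pM [35S]GTPγS for 30 min at 30 °C. Stimulation above basal was scaled to the 5-HT maximum (100%). Emax and pD2 came from curve fits; triplicate, 2–3 sessions.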

D(2) dopamine receptor = D(2) dopamine receptor (Rattus norvegicus, UniProt P61169); assay: Displacement of [3H]spiperone from rat brain Dopamine receptor D2
Chain of D(2) dopamine receptor (P61169 whole entry): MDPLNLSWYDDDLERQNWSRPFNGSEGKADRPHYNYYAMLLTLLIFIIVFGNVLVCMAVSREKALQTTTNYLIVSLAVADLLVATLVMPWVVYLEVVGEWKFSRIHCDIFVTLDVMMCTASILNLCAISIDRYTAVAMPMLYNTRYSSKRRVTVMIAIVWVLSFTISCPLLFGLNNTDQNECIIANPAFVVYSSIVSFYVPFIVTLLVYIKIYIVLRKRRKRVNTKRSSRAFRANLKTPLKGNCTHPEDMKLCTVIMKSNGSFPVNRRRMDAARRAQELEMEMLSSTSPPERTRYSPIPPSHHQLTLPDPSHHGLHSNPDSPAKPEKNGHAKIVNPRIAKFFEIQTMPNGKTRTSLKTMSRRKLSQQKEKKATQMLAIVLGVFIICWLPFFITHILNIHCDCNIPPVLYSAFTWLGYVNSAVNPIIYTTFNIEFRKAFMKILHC
How it was run: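 Striata from male Sprague–Dawley rats homogenized in Tris-HCl pH 7.4. Buffer held 10 μM pargiline, 0.1% ascorbic acid, 120 mM NaCl, 5 mM KCl, 2 mM CaCl2, 1 mM MgCl2. Incubated with 0.2–0.6 nM [3H]spiperone for 15 min at 37 °C. Nonspecific binding defined with 1 μM (+)-butaclamol. Filtration, scintillation counting. Ki by Cheng–Prusoff.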

[2] = target: T2, Alpha-1A adrenergic receptor (Homo sapiens, UniProt P35348); assay: Displacement of [3H]prazosin from human cloned Alpha-1A adrenergic receptor
T2 sequence (P35348 whole entry): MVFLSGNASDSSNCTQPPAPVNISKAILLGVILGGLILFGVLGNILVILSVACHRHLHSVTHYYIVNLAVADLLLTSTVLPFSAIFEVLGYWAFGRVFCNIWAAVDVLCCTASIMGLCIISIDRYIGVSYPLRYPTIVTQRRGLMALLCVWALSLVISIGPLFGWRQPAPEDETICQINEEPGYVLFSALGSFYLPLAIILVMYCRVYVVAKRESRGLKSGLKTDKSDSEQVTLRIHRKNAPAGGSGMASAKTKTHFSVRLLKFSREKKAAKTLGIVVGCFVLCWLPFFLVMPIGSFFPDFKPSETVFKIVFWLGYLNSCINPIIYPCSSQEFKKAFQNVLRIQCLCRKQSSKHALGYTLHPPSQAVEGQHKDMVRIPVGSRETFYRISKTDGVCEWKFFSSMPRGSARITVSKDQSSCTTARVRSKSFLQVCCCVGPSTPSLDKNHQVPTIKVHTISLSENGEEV
How it was run: (§1)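 CHO cells stably transfected with each human α1 subtype; 30 μg membrane protein in 50 mM Tris-HCl pH 7.4 with 0.1–0.4 nM [3H]prazosin, 30 min at 25 °C. Competitors 1 pM–10 μM. Nonspecific binding defined with 10 μM phentolamine. Filtration, scintillation counting. Ki by Cheng–Prusoff; 2–3 experiments in triplicate.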

[3] = target: T3, Alpha-1D adrenergic receptor (Rattus norvegicus) (UniProt P23944); assay: Alpha-1D adrenergic receptor subtype blocking activity (antagonism) against (-)-noradrenaline-induced contraction of rat thoracic aorta.; type: functional, tissue-based
T3 sequence (whole entry): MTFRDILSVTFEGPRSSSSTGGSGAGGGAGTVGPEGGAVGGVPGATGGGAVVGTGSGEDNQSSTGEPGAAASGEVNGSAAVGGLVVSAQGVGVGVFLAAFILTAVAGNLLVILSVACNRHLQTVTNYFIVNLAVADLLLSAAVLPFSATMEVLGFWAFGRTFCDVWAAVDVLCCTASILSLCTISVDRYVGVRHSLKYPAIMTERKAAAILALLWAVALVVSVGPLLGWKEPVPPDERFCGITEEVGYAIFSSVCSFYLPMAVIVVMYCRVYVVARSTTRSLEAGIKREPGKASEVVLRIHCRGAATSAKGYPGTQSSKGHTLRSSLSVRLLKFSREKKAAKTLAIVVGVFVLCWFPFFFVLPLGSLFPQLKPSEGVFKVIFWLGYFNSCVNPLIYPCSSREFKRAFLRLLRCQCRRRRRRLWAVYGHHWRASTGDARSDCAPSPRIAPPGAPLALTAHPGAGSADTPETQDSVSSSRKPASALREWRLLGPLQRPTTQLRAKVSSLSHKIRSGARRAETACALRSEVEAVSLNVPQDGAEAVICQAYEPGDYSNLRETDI
How it was run: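 Helicoidal strips of rat thoracic aorta under 1 g tension, bath with 0.01 μM desipramine and 1 μM (±)-propranolol, equilibrated ≥1 h. Cumulative (–)-noradrenaline curves at 30-min intervals: first two discarded, third as control, fourth after 30-min antagonist exposure. pKb by Arunlakshana–Schild from EC50 dose ratios at 2–3 antagonist concentrations, each tested four times.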

[4] = target: T4, Alpha-1D adrenergic receptor (Homo sapiens, UniProt P25100); assay: Displacement of [3H]prazosin from human cloned Alpha-1D adrenergic receptor; how it was run: as §1
T4 sequence (P25100 whole entry): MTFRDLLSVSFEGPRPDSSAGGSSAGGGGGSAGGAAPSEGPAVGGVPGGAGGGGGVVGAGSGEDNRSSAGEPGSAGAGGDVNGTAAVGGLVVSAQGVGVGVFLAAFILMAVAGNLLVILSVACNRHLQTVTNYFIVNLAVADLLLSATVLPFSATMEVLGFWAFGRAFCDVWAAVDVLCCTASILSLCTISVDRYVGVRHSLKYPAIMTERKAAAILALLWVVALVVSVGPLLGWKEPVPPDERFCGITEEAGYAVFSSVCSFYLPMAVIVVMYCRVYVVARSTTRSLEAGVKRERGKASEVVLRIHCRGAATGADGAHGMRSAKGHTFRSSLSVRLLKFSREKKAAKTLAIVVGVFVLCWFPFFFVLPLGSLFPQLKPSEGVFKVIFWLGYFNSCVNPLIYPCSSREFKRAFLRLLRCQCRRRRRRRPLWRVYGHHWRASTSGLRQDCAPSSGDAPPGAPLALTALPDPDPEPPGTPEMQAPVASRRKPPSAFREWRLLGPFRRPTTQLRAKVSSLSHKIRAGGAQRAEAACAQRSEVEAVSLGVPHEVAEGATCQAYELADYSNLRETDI

| Structure (SMILES) | Max [1] | Ki (D(2) dopamine receptor) | Ki [2] | pKb [3] | Ki [4] |
| --- | --- | --- | --- | --- | --- |
| O[C@H]1[C@@H](NC[C@H]2COc3ccccc3O2)CC[C@@H]1Oc1ccccc1 | 82% | 2400 nM | 389 nM | 6.92 | 200 nM |
| O[C@@H]1[C@H](NC[C@@H]2COc3ccccc3O2)CC[C@H]1Oc1ccccc1 | 23% | 6170 nM | 77.6 nM | 7.78 | 16.2 nM |
| O[C@H]1[C@@H](NC[C@@H]2COc3ccccc3O2)CC[C@@H]1Oc1ccccc1 | 96% | 1120 nM | 955 nM | 6.65 | 933 nM |
| O[C@@H]1[C@H](NC[C@H]2COc3ccccc3O2)CC[C@H]1Oc1ccccc1 | 100% | 2400 nM | 36.3 nM | 8.17 |  |
